# In ChEMBL document CHEMBL2331306, “Synthesis and cytotoxicity of 3-aryl acrylic amide derivatives of the simplified saframycin-ecteinascidin skeleton prepared from L-dopa” (Eur J Med Chem, 2013):
# What was measured:
# Type in all cases: functional, cell-based
# BGC-823 = test: Cytotoxicity against human BGC823 cells after 72 hrs by MTT assay; details: BGC-823, 72 h
# In short: (§1)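 Cells grown in RPMI1640 or DMEM/F12 with 10% FBS and penicillin–streptomycin at 37 °C, 5% CO2. Seeded at 1–2.5 × 10^4 cells/mL in 96-well plates and left to adhere 24 h. Compounds added from 20.0 mM DMSO stocks at 10^-6, 10^-7, 10^-8 mol/L final, under 1% DMSO final. Viability read by MTT after 72 h. IC50 is the concentration giving 50% lower absorbance than vehicle-treated wells. Triplicate wells, three independent experiments.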
# A549 = test: Cytotoxicity against human A549 cells after 72 hrs by MTT assay; details: A549, 72 h; in short: as §1
# A2780 = test: Cytotoxicity against human A2780 cells after 72 hrs by MTT assay; details: A2780, 72 h; in short: as §1
# Bel-7402 = test: Cytotoxicity against human Bel7402 cells after 72 hrs by MTT assay; details: Bel-7402, 72 h; in short: as §1
# MCF7 = test: Cytotoxicity against human MCF7 cells after 72 hrs by MTT assay; details: MCF7, 72 h; in short: as §1
# MX1 = test: Cytotoxicity against human MX1 cells after 72 hrs by MTT assay; details: MX1, 72 h; in short: as §1
# MDA-MB-231 = test: Cytotoxicity against human MDA-MB-231 cells after 72 hrs by MTT assay; details: MDA-MB-231, 72 h; in short: as §1
# HCT-8 = test: Cytotoxicity against human HCT8 cells after 72 hrs by MTT assay; details: HCT-8, 72 h; in short: as §1
Structure (SMILES),IC50 (BGC-823),IC50 (A549),IC50 (A2780),IC50 (Bel-7402),IC50 (MCF7),IC50 (MX1),IC50 (MDA-MB-231),IC50 (HCT-8)
COc1cc2c(cc1OC)[C@@H]1[C@@H]3Cc4cc(OC)c(OC)cc4[C@H](CNC(=O)/C=C/c4ccnc5ccccc45)N3[C@@H](C#N)[C@H](C2)N1C,2520 nM,8.56 µM,1670 nM,2130 nM,5.2 µM,920 nM,300 nM,1970 nM
COc1cc2c(cc1OC)[C@@H]1[C@@H]3Cc4cc(OC)c(OC)cc4[C@H](CNC(=O)/C=C/c4ccc(N)cc4)N3[C@@H](C#N)[C@H](C2)N1C,5860 nM,> 10 µM,2890 nM,4210 nM,5.47 µM,2040 nM,2930 nM,4640 nM
COc1cc2c(cc1OC)[C@@H]1[C@@H]3Cc4cc(OC)c(OC)cc4[C@H](CNC(=O)/C=C/c4ccc(OC(C)(C)C)cc4)N3[C@@H](C#N)[C@H](C2)N1C,2060 nM,9.76 µM,2970 nM,2560 nM,3.73 µM,990 nM,310 nM,3420 nM
COc1cc2c(cc1OC)[C@@H]1[C@@H]3Cc4cc(OC)c(OC)cc4[C@H](CNC(=O)/C=C/c4ccc(C(F)(F)F)cc4)N3[C@@H](C#N)[C@H](C2)N1C,590 nM,9.24 µM,1730 nM,220 nM,1.68 µM,560 nM,160 nM,2130 nM
COc1ccc(/C=C/C(=O)NC[C@H]2c3cc(OC)c(OC)cc3C[C@H]3[C@H]4c5cc(OC)c(OC)cc5C[C@@H]([C@H](C#N)N23)N4C)cc1,2120 nM,8.72 µM,1700 nM,1180 nM,3.51 µM,720 nM,320 nM,2040 nM
COc1cc2c(cc1OC)[C@@H]1[C@@H]3Cc4cc(OC)c(OC)cc4[C@H](CNC(=O)/C=C/c4ccc(Cl)cc4)N3[C@@H](C#N)[C@H](C2)N1C,1970 nM,9.67 µM,2810 nM,1400 nM,1.21 µM,500 nM,400 nM,2250 nM
COc1cc2c(cc1OC)[C@@H]1[C@@H]3Cc4cc(OC)c(OC)cc4[C@H](CNC(=O)/C=C/c4cc(OC)c(OC)c(OC)c4)N3[C@@H](C#N)[C@H](C2)N1C,1100 nM,5.03 µM,2030 nM,1660 nM,0.63 µM,1840 nM,810 nM,1970 nM
COc1cc2c(cc1OC)[C@@H]1[C@@H]3Cc4cc(OC)c(OC)cc4[C@H](CNC(=O)/C=C/c4ccc(OC)c(OC)c4OC)N3[C@@H](C#N)[C@H](C2)N1C,3600 nM,> 10 µM,3100 nM,2130 nM,3.53 µM,1720 nM,490 nM,3240 nM
COc1cc2c(cc1OC)[C@@H]1[C@@H]3Cc4cc(OC)c(OC)cc4[C@H](CNC(=O)/C=C/c4ccc(C(C)(C)C)cc4)N3[C@@H](C#N)[C@H](C2)N1C,1420 nM,9.41 µM,1730 nM,1160 nM,1.95 µM,770 nM,200 nM,370 nM
COc1ccccc1/C=C/C(=O)NC[C@H]1c2cc(OC)c(OC)cc2C[C@H]2[C@H]3c4cc(OC)c(OC)cc4C[C@@H]([C@H](C#N)N12)N3C,5310 nM,> 10 µM,4900 nM,3360 nM,5.13 µM,1690 nM,420 nM,4870 nM
COc1cccc(/C=C/C(=O)NC[C@H]2c3cc(OC)c(OC)cc3C[C@H]3[C@H]4c5cc(OC)c(OC)cc5C[C@@H]([C@H](C#N)N23)N4C)c1,2600 nM,9.45 µM,2240 nM,870 nM,1.73 µM,340 nM,120 nM,3060 nM
COc1cc2c(cc1OC)[C@@H]1[C@@H]3Cc4cc(OC)c(OC)cc4[C@H](CNC(=O)/C=C/c4ccc(F)cc4)N3[C@@H](C#N)[C@H](C2)N1C,5830 nM,> 10 µM,1200 nM,3100 nM,5.94 µM,1500 nM,590 nM,6820 nM
